The results in this text go back to ChEMBL document CHEMBL2062360, “Distinct biological effects of golgicide a derivatives on larval and adult mosquitoes” (2012).

Common to all, as to assay type: functional
Experiment [1] relates to Anopheles stephensi. As to the kind of experiment: Insecticidal activity against Anopheles stephensi second instar larvae assessed as mortality at 0.2 mM after 24 hrs by microscopic analysis relative to control. Summed up: (§1)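 Second instar larvae of Ae. aegypti and An. stephensi were exposed to compounds added directly to the culture media, with DMSO as the vehicle control. Larval mortality was scored 24 h later and reported as mean with SEM, with statistical testing against control.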

The subject of experiment [2] is Aedes aegypti. As to the kind of experiment: Insecticidal activity against Aedes aegypti assessed as ovarian follicle size at 0.7 mM administered 1 hr post human blood-meal measured after 47 hrs (reference value: 482.6+/-4.8 um).
Experiment [3] concerns Aedes aegypti. As to the kind of experiment: Insecticidal activity against Aedes aegypti second instar larvae assessed as mortality at 0.2 mM after 24 hrs by microscopic analysis relative to control. Summed up: as §1
Experiment [4] is described as follows: Selectivity ratio of mortality against Anopheles stephensi second instar larvae to mortality against Aedes aegypti second instar larvae.
The subject of experiment [5] is Aedes aegypti. Briefly: Insecticidal activity against Aedes aegypti second instar larvae assessed as mortality after 24 hrs by microscopic analysis relative to control. Summed up:
as §1

For experiment [6], the system named is Anopheles stephensi. Briefly: Insecticidal activity against Anopheles stephensi second instar larvae assessed as mortality after 24 hrs by microscopic analysis relative to control. In a few lines:
as §1

With `Fc1cc(F)c2c(c1)[C@H]1C=CC[C@H]1[C@@H](c1cccnc1)N2`, the values for the Activity with Anopheles stephensi [1], in the experiment on Aedes aegypti [2] and with Aedes aegypti [3] were 0%, 408.2 um and 4.7%, respectively.

As to `Fc1cc(F)c2c(c1)[C@@H]1C=CC[C@@H]1[C@H](c1cccnc1)N2`, the Activity in the experiment on Anopheles stephensi [1] was determined as 83.4%; in the experiment on Aedes aegypti [2], 270 um; with Aedes aegypti [3] it was 18.1%. The Ratio in experiment [4] was 5.

For `Fc1cc(F)c2c(c1)[C@H]1C=CC[C@H]1[C@H](c1cccnc1)N2`, the Activity amounted to 0% with Anopheles stephensi [1], 433.6 um in the experiment with Aedes aegypti [2] and 1.5% in the experiment on Aedes aegypti [3].

As for `Fc1cc(F)c2c(c1)[C@@H]1C=CC[C@@H]1[C@@H](c1cccnc1)N2`, the Activity with Anopheles stephensi [1] was determined as 57.5%; with Aedes aegypti [2], 407.7 um; in the experiment with Aedes aegypti [3] it was 12.3%. Moreover, the Ratio in experiment [4] was 5.

In the case of `Fc1cc(F)c2c(c1)[C@@H]1C=CC[C@@H]1[C@H](c1ccccc1)N2`, the Activity in the experiment with Anopheles stephensi [1] is on record as 0%; with Aedes aegypti [2], 235.1 um; in the experiment with Aedes aegypti [3] it was 0%.

Turning to `Fc1cc(F)c2c(c1)[C@@H]1C=CC[C@@H]1C(c1cccnc1)N2` (mixture of isomers), the Activity in the experiment on Aedes aegypti [2] stood at 291.8 um.

In the case of `Fc1cc(C(F)(F)F)cc2c1NC(c1cccnc1)[C@H]1CC=C[C@@H]21` (mixture of isomers), the results for the Activity with Anopheles stephensi [1], in the experiment on Aedes aegypti [2] and in the experiment on Aedes aegypti [3] were 0%, 315 um and 5.3%, respectively.

On to `CN1c2c(F)cc(F)cc2[C@@H]2C=CC[C@@H]2[C@@H]1c1cccnc1` (racemic), for which the Activity amounted to 100% with Anopheles stephensi [1], 416.3 um in the experiment with Aedes aegypti [2] and 96.2% in the experiment on Aedes aegypti [3]. Also, the LC50 with Aedes aegypti [5] and with Anopheles stephensi [6] was 100 µM in each case.

Consider `Fc1ccc2c(c1)[C@@H]1C=CC[C@@H]1[C@H](c1cccnc1)N2` (racemic), for which the Activity is listed as 0% with Anopheles stephensi [1], 343.8 um in the experiment on Aedes aegypti [2] and 0% with Aedes aegypti [3].

As to `CC(=O)N1c2c(F)cc(F)cc2[C@@H]2C=CC[C@@H]2[C@@H]1c1cccnc1` (racemic), the results for the Activity in the experiment with Anopheles stephensi [1], in the experiment on Aedes aegypti [2] and in the experiment on Aedes aegypti [3] were 0%, 442.7 um and 1.7%, respectively.

For `Fc1cccc2c1N[C@@H](c1cccnc1)[C@H]1CC=C[C@@H]21` (racemic), the values for the Activity in the experiment on Anopheles stephensi [1], in the experiment on Aedes aegypti [2] and with Aedes aegypti [3] were 100%, 312.1 um and 91.4%, respectively. In addition, the 50% lethal concentration (LC50) in the experiment with Aedes aegypti [5] and in the experiment on Anopheles stephensi [6] was 200 µM in each case.

`Fc1cc(F)c2c(c1)[C@@H]1C=CC[C@@H]1[C@H](c1cncs1)N2` (racemic): the Activity with Anopheles stephensi [1] is recorded as 37.6%; with Aedes aegypti [2] it was 330.8 um; in the experiment on Aedes aegypti [3], 0%. For the same compound, the Ratio in experiment [4] is 5.

As for `CC(C)(C)[C@@H]1Nc2c(F)cc(F)cc2[C@@H]2C=CC[C@H]12` (racemic), the Activity in the experiment with Anopheles stephensi [1] came out at 86.4%; in the experiment on Aedes aegypti [2], 326.2 um; with Aedes aegypti [3], 15.4%. The Ratio in experiment [4] came to 5.

As to `Fc1cc(F)c2c(c1)[C@@H]1C=CC[C@@H]1[C@H](c1ccccn1)N2` (racemic), the Activity was 100% in the experiment with Anopheles stephensi [1], 287.5 um in the experiment on Aedes aegypti [2] and 100% with Aedes aegypti [3]. In addition, the LC50 in the experiment on Aedes aegypti [5] and with Anopheles stephensi [6] was 100 µM throughout.

With `N#Cc1ccc([C@@H]2Nc3c(F)cc(F)cc3[C@@H]3C=CC[C@@H]32)cc1` (racemic), the Activity was 0% in the experiment with Anopheles stephensi [1], 309.5 um in the experiment on Aedes aegypti [2] and 0% in the experiment with Aedes aegypti [3].

With `CC(=O)NCc1ccc([C@@H]2Nc3c(F)cc(F)cc3[C@@H]3C=CC[C@@H]32)cc1` (racemic), the Activity with Anopheles stephensi [1] was 0%; with Aedes aegypti [2], 375.4 um; in the experiment with Aedes aegypti [3] it was 0%.

As to `NCc1ccc([C@@H]2Nc3c(F)cc(F)cc3[C@@H]3C=CC[C@@H]32)cc1` (racemic), the Activity with Anopheles stephensi [1] is listed as 81.7%; in the experiment with Aedes aegypti [2], 301.5 um; with Aedes aegypti [3], 91.7%. Moreover, the figures for the LC50 in the experiment with Aedes aegypti [5] and in the experiment with Anopheles stephensi [6] were 200 µM and 100 µM, respectively.

In the case of `Fc1cc(F)c2c(c1)[C@@H]1C=CC[C@@H]1[C@H](c1ccc(C(F)(F)F)cc1)N2` (racemic), the values for the Activity in the experiment on Anopheles stephensi [1], in the experiment on Aedes aegypti [2] and in the experiment on Aedes aegypti [3] were 0%, 230.4 um and 5.9%, respectively.

Take `CN1CCC(NCc2ccc([C@@H]3Nc4c(F)cc(F)cc4[C@@H]4C=CC[C@@H]43)cc2)CC1` (racemic): the Activity with Anopheles stephensi [1] turned out to be 100%; in the experiment on Aedes aegypti [2], 275.3 um; in the experiment with Aedes aegypti [3] it was 100%. The LC50 in the experiment with Aedes aegypti [5] and with Anopheles stephensi [6] was 50 µM throughout.

As for `CCCCCCCNCc1ccc([C@@H]2Nc3c(F)cc(F)cc3[C@@H]3C=CC[C@@H]32)cc1` (racemic), the values for the Activity in the experiment on Anopheles stephensi [1], in the experiment on Aedes aegypti [2] and in the experiment on Aedes aegypti [3] were 0%, 243.4 um and 0%, respectively.

Turning to `Fc1cc(F)c2c(c1)[C@@H]1C=CC[C@@H]1[C@H](c1ccc(CNCc3ccc4ccccc4c3)cc1)N2` (racemic), the Activity in the experiment with Anopheles stephensi [1] came to 0%; in the experiment with Aedes aegypti [2], 255.9 um; in the experiment with Aedes aegypti [3], 0%.

On to `Fc1cc(F)c2c(c1)[C@@H]1C=CC[C@@H]1[C@H](c1ccc(CNCc3ccc(C(F)(F)F)cc3)cc1)N2` (racemic), for which the Activity in the experiment with Anopheles stephensi [1] was 0%; in the experiment on Aedes aegypti [2], 297.5 um; with Aedes aegypti [3] it was 0%.
